95 compounds from ChEMBL document CHEMBL4513216, “Probing the Open Global Health Chemical Diversity Library for Multistage-Active Starting Points for Next-Generation Antimalarials” (ACS Infect Dis, 2020) can be followed below.

Structures are written as SMILES.

A short description of the series: Toxicity liver stage against HepG2, at 10uM. It counts as cell-based. Also on record: test concentration 10 uM, cell line HepG2-A16-CD81EGFP. The conditions noted are these: human, HepG2-A16-CD81EGFP cells; read-out: INHIBITION
Summed up:
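Uninfected HepG2-A16-CD81EGFP cells, 3 × 10^3 per well, 1536-well, plated on prespotted compound at 10 μM final, parasite-free screening media added to match infected plates; puromycin 10 μM positive, DMSO 0.5% negative; run in parallel with 48 h PbLuc assay at 37 °C, 5% CO2; viability by CellTiter-Glo luminescence, normalized to controls.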
Turning to `O=C(c1ccccn1)N1CCN(c2ccc(-c3cccnc3)nn2)CC1`, the cytotoxicity at 10 µM was determined as 2.84%.

`Cc1cc(C)cc(CN2CCN(C(=O)C3CCC3)[C@@H]3CS(=O)(=O)C[C@@H]32)c1`: the cytotoxicity at 10 µM is -1.38%.

Turning to `CC(Cn1cccn1)NC(=O)Cc1csc(C(C)C)n1` (stereo not given), the cytotoxicity at 10 µM is -8.57%.

Turning to `O=C(NCCCN1CCCCC1)c1ccc(-n2ccc3ccccc32)s1`, the cytotoxicity at 10 µM is -6.19%. The same measure for `CCCC1COCCN1Cc1ccc(S(=O)(=O)NC)cc1` (stereo not given): -142%; for `O=C(c1cc2c(s1)CCCCC2)N1CCC(c2ncc[nH]2)CC1`: 15.7%. The same measure for `Cc1cccc(CN2CCO[C@H]3[C@H](Oc4ccccn4)CC[C@@H]32)n1`: -4.65%; for `Cc1cc(N(C)C)nc(C2CCCNC2)n1` (stereo not given): -3.55%. Take `CN1CCO[C@@H]2CN(S(=O)(=O)c3cccnc3)C[C@@H]2C1`: the cytotoxicity at 10 µM amounted to 6.17%. As for `c1ccc([C@@H]2CN(Cc3ccncc3)C[C@H]2c2cc[nH]n2)cc1`, the figure is -0.189%.

Consider `Cc1cccc2[nH]c(C3CCN(C(=O)c4ccnn4C)CC3)nc12`, for which the cytotoxicity at 10 µM was -21.6%.

For `O=C1NCCN1C1CCN(Cc2nc(-c3ccccc3)no2)CC1`, the cytotoxicity at 10 µM was 30.3%.

For the compound `CCCc1nnc(N2CCCC(c3nnc(Cn4ccnc4)n3C)C2)s1` (stereo not given), the cytotoxicity at 10 µM is -0.391%. As for `CCC(CNC(=O)C1CC1)(OC)c1ccccc1` (stereo not given), the figure is -4.34%; as for `Cn1ccnc1CN1CCCC2(CCN(CC3CCCO3)CC2)C1` (stereo not given), -76.7%; as for `Cc1nc(C)n(CC2CCCN(Cc3cccc(C#N)c3)C2)n1` (stereo not given), -16%.

With `CC1(C)CC(n2cc3nc(N4CCOCC4)[nH]cc-3c2=O)CC(C)(C)N1`, the cytotoxicity at 10 µM was -19.9%.

For the compound `CN(Cc1n[nH]c(=O)n1Cc1cccs1)S(C)(=O)=O`, the cytotoxicity at 10 µM is -4.2%.

In the case of `Cc1cnn(CC(=O)Nc2cc(-n3nnnc3C3CC3)ccc2F)c1`, the cytotoxicity at 10 µM is -5.46%. The same measure for `CCc1cc(CN2C[C@@H]3CC[C@H]2CN(C2Cc4ccccc4C2)C3)on1`: 0.998%; for `CN(CC(=O)N1CCCCC1Cn1cccn1)C1CC1` (stereo not given): -3.45%; for `Cc1noc(C)c1C(=O)N1CCCC(c2cc(C(F)(F)F)[nH]n2)C1` (stereo not given): -0.855%. Take `Cn1cnc(S(=O)(=O)NCCCN2CCCC2=O)c1Cl`: the cytotoxicity at 10 µM was -12.1%. As for `O=C(CCc1c[nH]cn1)N1CC[C@@H](c2ccc3ccccc3c2)[C@H](O)C1`, the figure is -4.04%; as for `COCCN1C(=O)CC(N2CCN(c3ccccc3)CC2)C1=O` (stereo not given), 1.22%; as for `CN(C(=O)NCCCN1CCCC1)C1CCN(c2ccccc2)C1=O` (stereo not given), 0.864%. The same measure for `CCOC(=O)N1CCC2(CCCN(C3CCOCC3)C2=O)C1` (stereo not given): -133%; for `COc1ccc(C(=O)N2CCCC(C)C2)cc1F` (stereo not given): -11.6%; for `C=C(C)CNC(=O)C1CCC(=O)N(C2CCCC2)C1` (stereo not given): -3.4%. As for `CC(O)CN(Cc1cccc(C(N)=O)c1)c1ccccc1` (stereo not given), the figure is 10.1%. `CC(O)CN1CCN(C(=O)c2cnn(-c3ccc(Cl)cc3)c2)CC1` (stereo not given): the cytotoxicity at 10 µM is -10.3%.

Turning to `O=C(c1cccs1)N1C[C@H]2CCC[C@@]2(COCC2CCOCC2)C1`, the cytotoxicity at 10 µM was -68.9%.

`CS(=O)(=O)N1CCC2(CCCN(CCCc3ccccc3)C2=O)C1` (stereo not given): the cytotoxicity at 10 µM was found to be 2.46%. As for `CN(C(=O)Cc1ccn(C)c1)C1CCCN(C2Cc3ccccc3C2)C1` (stereo not given), the cytotoxicity at 10 µM turned out to be 4.77%. With `COc1ccc(C(C)NC(=O)Cn2ccc(=O)n(C)c2=O)cc1OC` (stereo not given), the cytotoxicity at 10 µM was -9.09%. As for `O=C(CN1CCCCCCC1=O)NCc1ccccn1`, the figure is -15.3%; as for `O=C(c1ccc(O)nc1)N1CCc2ccc(O)cc2C1`, -8.77%; as for `CN(Cc1ccccn1)C(=O)c1nc(S(C)(=O)=O)n2ccccc12`, -8.01%. As for `CCOc1cccc(CNC(=O)N2CCC(Cc3cnn(C)c3)C2)c1` (stereo not given), the figure is -3.16%; as for `Cn1nc(COCC2CC2)c2c1CCN(C(=O)c1ccno1)C2`, 6.8%.

Turning to `CCCc1cc(NCCCC2CCOC2)n2nccc2n1` (stereo not given), the cytotoxicity at 10 µM was -0.247%. As for `COc1ccccc1C(=O)N1CCC(Oc2ccc(C#N)cn2)CC1`, the cytotoxicity at 10 µM was 5.54%.

For the compound `COCCNC(=O)Cn1c(-c2ccc(F)cc2)nc(C)c(CCO)c1=O`, the cytotoxicity at 10 µM was -15%. Consider `COc1ccc(Br)cc1CCC(=O)N1CCC(O)CC1`, for which the cytotoxicity at 10 µM is -1.96%. The same measure for `COC(=O)CCNC(=O)c1ccc(NC(=O)N(C)CC(C)C)cc1`: 9.13%; for `O=C(CCc1ccccc1Br)NS(=O)(=O)c1ccc2c(c1)OCCO2`: -10.7%. For `Cc1nn(C)cc1CN1CCCC(n2c(=O)oc3ccccc32)C1` (stereo not given), the cytotoxicity at 10 µM is 3.33%. The same measure for `CS(=O)(=O)N1CCOC(CNC(=O)c2cccc(C#N)c2)C1` (stereo not given): -5.69%.

Regarding `COC(=O)N1CC2(CCNCC2)c2cc(Cl)ccc21`, the cytotoxicity at 10 µM stood at 7.71%.

Turning to `CCNC(=O)c1ccc(NC(=O)N(C)Cc2cc(C)on2)cc1`, the cytotoxicity at 10 µM was -4.22%.

On to `CCc1ncc2c(n1)CN(Cc1nnc(C)o1)CC2`, for which the cytotoxicity at 10 µM was -12.1%.

As for `O=S(=O)(c1ccccc1F)N1CCC(Oc2cccnn2)CC1`, the cytotoxicity at 10 µM came out at 0.388%.

For `CC(C)c1ccc(N2CCc3onc(-c4ccc(F)c(F)c4)c3C2)nn1`, the cytotoxicity at 10 µM turned out to be 0.324%. The same measure for `NC(=O)c1cccc(CC2CCN(C(=O)CCCN3CCOCC3)C2)c1` (stereo not given): -11.3%; for `CCc1c(C)nn(CCNC(=O)c2cnn[nH]2)c1C`: -5.28%. The same measure for `Cn1ccc2c(-c3cc(N4CCCCC4)ncn3)ccnc21`: -3.46%. As for `CCC(C)C(=O)NCCc1nc(C(F)(F)F)cs1` (stereo not given), the figure is 2.08%; as for `Cc1cccc(C2(CNC(=O)C(C)S(C)(=O)=O)CCCC2)c1` (stereo not given), -2.76%. As to `O=C(c1cccnc1)N1CCc2ncnc(N3CCOCC3)c2CC1`, the cytotoxicity at 10 µM is -79.3%. As for `N#Cc1cccc(CN2Cc3nccn3CC(CN3CCCC3)C2)c1` (stereo not given), the figure is -135%.

`O=C(c1ccccc1)N(CC1CC1)c1cccnc1`: the cytotoxicity at 10 µM was determined as 7.27%. The same measure for `Cc1nc(COc2ccc(OCC(N)=O)cc2)oc1C`: 4.68%.

Take `c1ccc(-c2nc3c(c(NCCCn4cncn4)n2)CCNCC3)nc1`: the cytotoxicity at 10 µM is -45.6%. The same measure for `NC(=O)c1cnc2n1CCN(C(=O)c1cccc(Cn3cccn3)c1)C2`: 4.35%; for `CC(=O)N1CC[C@H]2NC(=O)N(Cc3ccccc3)C(=O)[C@H]21`: 4.47%; for `O=C1[C@@H]2CN(Cc3cc4ccccc4o3)C[C@]2(C(=O)O)CN1CC1CC1`: -5.22%. As for `c1cnc2nc(N3CCc4c(ncn4C4CC4)C3)ccc2n1`, the figure is 6.47%. The same measure for `Cc1ccc(F)cc1CC(=O)N1CC[C@@]2(O)CCNC[C@H]2C1`: 2.38%; for `CCN1CC(C(=O)NCc2nc(C3CCCCC3)no2)CC1=O` (stereo not given): -3.68%; for `O=C(C1CCCO1)N1CCC2(CC1)COCCN(Cc1ccncc1)C2` (stereo not given): -81.1%. With `Cc1ccc(NC(C)C(=O)N(C)Cc2cccc(F)c2)cc1C(N)=O` (stereo not given), the cytotoxicity at 10 µM is 11.4%. The same measure for `CC(C)NC(=O)[C@@H]1CN(C)C[C@]12COc1ccc(F)cc1C2=O`: 2.17%. The same measure for `CCn1cc(CN2CCC(O)(Cn3nc(C)ccc3=O)CC2)cn1`: -22.3%. For the compound `COc1c(C2CCCN2CC(=O)Nc2cc(C)no2)c(C)nn1C` (stereo not given), the cytotoxicity at 10 µM is -2.77%. As for `O=C(CS(=O)(=O)C1CCCC1)NC(c1ccc(F)cc1)C1CC1` (stereo not given), the figure is -159%.

Turning to `CCOC(=O)N1CC(=O)N(Cc2cccc(OC)c2OC)CC(O)C1` (stereo not given), the cytotoxicity at 10 µM was -3.66%. The same measure for `CN(C)C(=O)N1C[C@H]2CC[C@@H](C1)N(Cc1nnc(-c3ccccc3)o1)C2`: 4.6%; for `CC(C)C1CN(C(=O)c2cc(=O)[nH]c(=O)[nH]2)CCCN1CC1CC1` (stereo not given): -2.42%. `O=C(c1ccncc1)N1C[C@@H](OCc2cccnc2)[C@H]2OCCC[C@H]21`: the cytotoxicity at 10 µM is 0.866%.

For the compound `CC(=O)N1CCN(C(=O)CCOc2ccc(C(C)C)cc2)CC1`, the cytotoxicity at 10 µM was -6.51%. As for `CCCc1csc(-c2ccc(S(C)(=O)=O)cc2)n1`, the figure is -2.69%; as for `CN1CCOC(C(=O)N2CCC3(CCCC3)CC2)C1` (stereo not given), -1.52%; as for `O=C(NCCc1ccccn1)NC1CCN(c2ncccn2)CC1`, -16.3%. As for `CC(=O)NCCNCC1(O)CCCN(CCC2CCCCC2)C1=O` (stereo not given), the figure is 6.27%; as for `Fc1ccccc1CN1CCC(c2noc(-c3ccccn3)n2)CC1`, -1.39%; as for `CCN(Cc1ccc2c(c1)OCCO2)C(=O)NCCc1cnn(C)c1`, -3.72%. As for `CCC(C)(C)NC(=O)Nc1nnc(-c2ccccn2)s1`, the figure is 6.39%; as for `COc1cccc(CC(=O)N2CC[C@@H]3[C@H](CC2)N(C)CCS3(=O)=O)c1`, 3.68%; as for `COc1ccc(F)c(CN2CCCC(O)(CNCC(C)(C)C)C2=O)c1` (stereo not given), 12.2%. With `CC(=O)N1N=C(COc2ccc3c(c2)OCO3)OC1c1cccc(Cl)c1` (stereo not given), the cytotoxicity at 10 µM is -1.77%. The same measure for `COCCN(C)C[C@@H]1CN(C(=O)c2sc3ccccc3c2C)C[C@@H]1CO`: -7.13%; for `COC(=O)c1ccc(OC)c(CN2CCN(CC(C)C)C(=O)C2C)c1` (stereo not given): -20.3%; for `Cc1noc(C)c1CC(=O)N1CCC(Nc2cccnn2)CC1`: -15.8%. The same measure for `Cc1ccc(-n2cc(C(=O)NCc3nnc4n3CCCCC4)nn2)cc1`: -3.32%; for `O=C(Cc1cc2c(cc1Cl)OCCO2)N1CC[C@H](CO)[C@H](O)C1`: 7.96%.
